This passage reports IC50 and Ki results from ChEMBL document CHEMBL1140534, “Heteroaryl beta-tetralin ureas as novel antagonists of human TRPV1” (Bioorg Med Chem Lett, 2007).

The target of assay [1] is T1, Transient receptor potential cation channel subfamily V member 1 (Homo sapiens, UniProt Q8NER1). Nature of the assay: Antagonist activity at human recombinant TRPV1 expressed in HEK293 cells assessed as inhibition of capsaicin-induced calcium by FLIPR method. Format: functional, cell-based. The procedure, abridged:
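Stably transfected hTRPV1/HEK293 cells grown on poly-D-lysine for 2 days, then loaded with Fluo-3/AM for 1 h. Each well receives a single compound concentration. Intracellular Ca2+ is read by FLIPR for 3 min before capsaicin is added at a final 15 nM to fully activate TRPV1. Antagonist potency is reported as IC50.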

In assay [2] the target is T1, Transient receptor potential cation channel subfamily V member 1. The experiment in a line: Displacement of [3H]RTX from human TRPV1 expressed in HEK293 cells. It counts as cell-based. Put shortly: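 Membranes from hTRPV1/HEK293 cells, prepared in HEPES buffer pH 7.4 (20 mM HEPES, NaCl, sucrose, MgCl2, CaCl2, KCl). Incubated 60 min at 37 °C with 0.3–0.6 nM [3H]-RTX. Samples cooled on ice, alpha-acid glycoprotein added, then centrifuged and pellets counted by scintillation. Nonspecific binding defined with 200 nM unlabeled RTX. Reported as Ki.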
In general terms: Loss of bound radioactivity is the signal in a displacement assay; it reports binding, not function.

T1 sequence (Q8NER1 whole entry): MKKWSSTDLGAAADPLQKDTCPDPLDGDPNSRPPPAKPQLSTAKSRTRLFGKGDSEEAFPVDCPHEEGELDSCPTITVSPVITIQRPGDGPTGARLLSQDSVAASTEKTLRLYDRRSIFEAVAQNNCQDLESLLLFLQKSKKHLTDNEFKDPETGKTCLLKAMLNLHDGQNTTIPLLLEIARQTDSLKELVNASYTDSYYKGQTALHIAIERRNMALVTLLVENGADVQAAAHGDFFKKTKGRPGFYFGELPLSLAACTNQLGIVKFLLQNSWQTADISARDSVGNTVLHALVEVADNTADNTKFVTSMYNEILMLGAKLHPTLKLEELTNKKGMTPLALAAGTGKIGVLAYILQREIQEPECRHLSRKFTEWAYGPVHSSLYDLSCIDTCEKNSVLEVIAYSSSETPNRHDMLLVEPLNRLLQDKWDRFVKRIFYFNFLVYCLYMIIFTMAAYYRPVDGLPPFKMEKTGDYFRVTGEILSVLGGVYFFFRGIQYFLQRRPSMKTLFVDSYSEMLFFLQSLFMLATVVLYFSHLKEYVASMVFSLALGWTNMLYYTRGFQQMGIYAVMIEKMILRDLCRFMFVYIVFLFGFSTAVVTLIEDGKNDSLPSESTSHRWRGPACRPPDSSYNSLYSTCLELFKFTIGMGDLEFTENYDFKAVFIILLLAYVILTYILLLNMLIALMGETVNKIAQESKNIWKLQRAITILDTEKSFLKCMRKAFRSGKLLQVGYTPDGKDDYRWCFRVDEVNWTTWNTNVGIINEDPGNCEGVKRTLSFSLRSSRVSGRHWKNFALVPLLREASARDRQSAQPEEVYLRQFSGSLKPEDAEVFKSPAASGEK

As to `COc1ccc2c(c1)CCC(NC(=O)Nc1cccc3cnccc13)C2Cc1ccc(Br)cc1` (centres undefined), the IC50 in assay [1] worked out at 22 nM. Besides, the Ki in assay [2] was 1 nM.

Regarding `COc1cc2c(cc1OC)C(Cc1ccccc1)C(NC(=O)Nc1cccc3cnccc13)CC2` (centres undefined), in assay [1], the IC50 was found to be 230 nM. Also, the Ki in assay [2] stood at 20 nM.

Regarding `O=C(Nc1cccc2cnccc12)NC1CCc2cc(Br)ccc2C1Cc1ccccc1` (centres undefined), the IC50 in assay [1] is 17 nM. Also, the Ki in assay [2] came out at 2 nM.

Turning to `O=C(Nc1cccc2cnccc12)NC1CCc2ccc(Cl)cc2C1Cc1ccccc1` (centres undefined), the IC50 in assay [1] was 86 nM. In assay [2], this compound displayed an inhibition constant (Ki) of 5 nM.

Consider `COc1ccc2c(c1)CCC(NC(=O)Nc1cccc3cnccc13)C2Cc1cccnc1` (centres undefined), for which, in assay [1], the IC50 was > 1000 nM.

For `COc1ccc(C(CNC(=O)Nc2cccc3cnccc23)Cc2cccnc2)cc1` (centres undefined), in assay [1], the IC50 was determined as 184 nM. This compound returned a Ki in assay [2] of 578 nM.

`COc1ccc2c(c1)CCC(NC(=O)Nc1cccc3cnccc13)C2Cc1ccc(C#N)cc1` (centres undefined): the IC50 in assay [1] came out at 21 nM. In assay [2], the affinity corresponds to a Ki of 17 nM.

Turning to `N#CCC1c2ccc(Cl)cc2CCC1NC(=O)Nc1cccc2cnccc12` (centres undefined), the IC50 in assay [1] was > 1000 nM.

As for `O=C(Nc1cccc2cnccc12)NC1CCc2cc(F)ccc2C1Cc1ccoc1` (centres undefined), the IC50 in assay [1] is 83 nM. For the same compound, the Ki in assay [2] amounted to 16 nM.

Take `O=C(Nc1cccc2cnccc12)NC1CCc2cc(F)ccc2C1Cc1cccs1` (centres undefined): in assay [1], the IC50 came out at 140 nM. In assay [2], this compound yielded an inhibition constant (Ki) of 4 nM.

Consider `O=C(Nc1cccc2cnccc12)NC1CCc2ccccc2C1Cc1ccccc1` (centres undefined), for which the IC50 in assay [1] was found to be 20 nM. The affinity in assay [2], expressed as Ki, was 4 nM.

As for `COc1ccc2c(c1)CCC(NC(=O)Nc1cccc3cnccc13)C2Cc1ccccc1` (centres undefined), in assay [1], the IC50 turned out to be 25 nM. In addition, the Ki in assay [2] was 3 nM.

Take `COc1ccc(C(CNC(=O)Nc2cccc3cnccc23)Cc2ccccc2)cc1` (centres undefined): in assay [1], the IC50 was determined as 14 nM. The compound further displayed a Ki in assay [2] of 6 nM.

Turning to `COc1ccc2c(c1)CCC(NC(=O)Nc1cccc3cnccc13)C2Cc1cccc(Cl)c1` (centres undefined), the IC50 in assay [1] is 13 nM. The compound also gave a Ki in assay [2] of 2 nM.

Turning to `O=C(Nc1cccc2cnccc12)NC1CCc2cc(F)ccc2C1CC1CC1` (centres undefined), the IC50 in assay [1] turned out to be 350 nM. Further, the inhibition constant Ki in assay [2] worked out at 0.8 nM.

For the compound `O=C(NCC(Cc1ccccc1)c1ccc(F)cc1)Nc1cccc2cnccc12` (centres undefined), the IC50 in assay [1] turned out to be 5 nM. For the same compound, the Ki in assay [2] was 8 nM.

As to `O=C(NCC(Cc1ccccc1)c1ccc(C(F)(F)F)cc1)Nc1cccc2cnccc12` (centres undefined), the affinity in assay [2], expressed as Ki, was 4 nM. That is a single-digit nanomolar value.

For the compound `COc1ccc(C(C)CNC(=O)Nc2cccc3cnccc23)cc1` (centres undefined), the IC50 in assay [1] was 680 nM. This compound also displayed a Ki in assay [2] of 1290 nM.

As to `O=C(NCC(Cc1cccc(C(F)(F)F)c1)c1ccc(F)cc1)Nc1cccc2cnccc12` (centres undefined), the IC50 in assay [1] was found to be 19 nM. Moreover, the affinity in assay [2], expressed as Ki, was 20 nM.

Take `O=C(Nc1cccc2cnccc12)NC1CCc2cc(F)ccc2C1Cc1ccccc1` (centres undefined): in assay [1], the IC50 worked out at 12 nM. Also, in assay [2], the Ki was 4 nM.

For `O=C(Nc1cccc2cnccc12)NC1CCc2c(Cl)cccc2C1Cc1ccccc1` (centres undefined), in assay [1], the IC50 is 16 nM. In addition, in assay [2], the Ki came out at 2 nM.

With `O=C(Nc1cccc2ccc(O)cc12)NC1CCc2cc(F)ccc2C1Cc1ccc(C(F)(F)F)cc1` (centres undefined), the IC50 in assay [1] stood at 360 nM. The compound also returned a Ki in assay [2] of 22 nM.

`COc1ccc2c(c1)CCC(NC(=O)Nc1cccc3ccc(O)cc13)C2Cc1ccccc1` (centres undefined): the IC50 in assay [1] turned out to be 60 nM. Further, the Ki in assay [2] was determined as 10 nM.

Take `COc1ccc2c(c1)CCC(NC(=O)Nc1cccc3cnccc13)C2Cc1ccc(C(F)(F)F)cc1` (centres undefined): in assay [1], the IC50 came out at 2 nM. In addition, the Ki in assay [2] is 2 nM.

`O=C(Nc1cccc2cnccc12)NC1CCc2cc(F)ccc2C1Cc1ccc(C(F)(F)F)cc1` (centres undefined): the IC50 in assay [1] came out at 10 nM. In assay [2], this compound gave a Ki of 1 nM.

With `O=C(Nc1cccc2cnccc12)NC1CCc2cc(O)ccc2C1Cc1ccccc1` (centres undefined), in assay [1], the IC50 was found to be 200 nM.

In the case of `C=CCC1c2ccc(F)cc2CCC1NC(=O)Nc1cccc2cnccc12` (centres undefined), the IC50 in assay [1] was found to be 100 nM. The compound further gave a Ki in assay [2] of 2 nM.

On to `O=C(Nc1cccc2cnccc12)NC1CCc2cc(Cl)ccc2C1Cc1ccccc1` (centres undefined), for which, in assay [1], the IC50 amounted to 63 nM. This compound displayed a Ki in assay [2] of 11 nM.

With `COc1ccc(CC2c3ccc(OC)cc3CCC2NC(=O)Nc2cccc3cnccc23)cc1` (centres undefined), the IC50 in assay [1] was determined as 36 nM. This compound also displayed a Ki in assay [2] of 8 nM.

As a reminder, the IC50 is the concentration at which inhibition is half-maximal. The Ki is the dissociation constant of the complex between target and ligand, obtained from inhibition or displacement. The low end stands for a stronger hold on the target, the high end for a looser hold on the target.
